A short description of assay [1]: Relative binding to mu and delta opioid receptors (ratio of Ki).
For assay [2], the target named is Delta-type opioid receptor (Mus musculus) (UniProt P32300). The conditions noted are these: Vas deferens.
For assay [3], the target named is Mu-type opioid receptor (Cavia porcellus, UniProt P97266). The experiment in a line: In vitro inhibitory activity against electrically evoked contractions of guinea pig ileum (GPI). It counts as functional, tissue-based. In a few lines: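 Isolated tissue bioassay. IC50 read from concentration–response curves of agonist inhibition. Mean ± SE of at least five fresh tissue samples, with an internal standard peptide run for each tissue.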
Mu-type opioid receptor (Cavia porcellus, UniProt P97266), sequence (P97266 whole entry): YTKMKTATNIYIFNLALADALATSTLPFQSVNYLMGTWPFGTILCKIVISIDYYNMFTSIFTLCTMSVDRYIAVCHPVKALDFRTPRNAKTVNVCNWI

The target in assay [4] is Delta-type opioid receptor (Mus musculus, UniProt P32300). Nature of the assay: In vitro inhibitory activity against electrically evoked contractions of in mouse vas deferens (MVD). Type of assay: functional, tissue-based.
Delta-type opioid receptor (Mus musculus, UniProt P32300), sequence (P32300 whole entry): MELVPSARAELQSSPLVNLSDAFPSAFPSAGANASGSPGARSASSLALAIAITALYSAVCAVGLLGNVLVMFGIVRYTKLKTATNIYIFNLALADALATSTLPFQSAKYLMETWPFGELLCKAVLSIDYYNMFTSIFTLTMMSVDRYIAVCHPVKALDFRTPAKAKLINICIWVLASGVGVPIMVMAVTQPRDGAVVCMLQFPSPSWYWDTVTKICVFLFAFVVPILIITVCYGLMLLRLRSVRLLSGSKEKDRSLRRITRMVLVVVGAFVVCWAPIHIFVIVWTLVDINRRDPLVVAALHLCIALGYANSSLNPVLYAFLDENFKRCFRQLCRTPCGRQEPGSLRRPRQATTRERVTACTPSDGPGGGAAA
The target in assay [5] is Delta-type opioid receptor (Rattus norvegicus, UniProt P33533). Nature of the assay: Inhibition of [3H]DPDPE binding to Opioid receptor delta 1 of rat brain P2 synaptosomes. Type of assay: subcellular. In short, it runs like this: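 Rat brain P2 synaptosomes, pretreated 60 min at room temperature in 0.1 M NaCl, 0.4 mM GDP, 50 mM HEPES pH 7.5 and 50 µg/mL trypsin inhibitor, then washed and frozen at -80 °C. Competition against [3H]DPDPE for 2 h at room temperature. Nonspecific binding defined with 2 µM unlabelled peptide. Filtered on GF/C and counted. Five to eight doses in duplicate, 3–5 independent preparations, mean ± SE. Ki via Cheng–Prusoff.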
Delta-type opioid receptor (Rattus norvegicus, UniProt P33533), sequence (P33533 whole entry): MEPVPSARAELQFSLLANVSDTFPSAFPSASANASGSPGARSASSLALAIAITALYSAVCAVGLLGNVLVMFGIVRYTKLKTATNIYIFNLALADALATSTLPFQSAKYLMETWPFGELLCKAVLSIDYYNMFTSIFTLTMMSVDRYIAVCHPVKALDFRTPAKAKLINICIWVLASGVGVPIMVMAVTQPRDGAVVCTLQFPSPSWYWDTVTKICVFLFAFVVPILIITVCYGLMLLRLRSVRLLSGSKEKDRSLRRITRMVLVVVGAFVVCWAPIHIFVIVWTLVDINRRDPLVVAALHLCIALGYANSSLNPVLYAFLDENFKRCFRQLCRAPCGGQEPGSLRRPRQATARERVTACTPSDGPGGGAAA

Assay [6] concerns the target Mu-type opioid receptor (Rattus norvegicus, UniProt P33535). The experiment in a line: Inhibition of [3H]DAGO binding to Opioid receptor mu 1 of rat brain P2 synaptosomes. It counts as subcellular. In a few lines:
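Competition binding on rat brain P2 synaptosomes. Synaptosomes were preincubated 60 min at room temperature in 0.1 M NaCl, 0.4 mM GDP, 50 mM HEPES pH 7.5 and 50 µg/mL soybean trypsin inhibitor to strip endogenous opioids, then washed, stored at -80 °C, and labelled with [3H]DAGO. Incubation ran 2 h at room temperature to equilibrium. Nonspecific binding was set with 2 µM unlabelled peptide. Bound ligand was collected by GF/C filtration and counted. Five to eight doses in duplicate, 3–5 repetitions on separate preparations, mean ± SE. Ki by Cheng–Prusoff.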

The target of assay [7] is Delta-type opioid receptor (Mus musculus) (UniProt P32300). Nature of the assay: In vitro inhibitory activity against electrically evoked contractions of the mouse vas deferens (MVD). It counts as functional, tissue-based.

Square brackets hold non-standard residues; d marks the D form. Peptide text beside a SMILES is read from it. Dmt = Cc1cc(O)cc(C)c1C[C@H](N)C(=O)O; Tic = O=C(O)[C@@H]1Cc2ccccc2CN1 Bounds are passed on as bounds.

Delta-type opioid receptor (Mus musculus), sequence (P32300 whole entry): as the sequence (P32300 whole entry) above
Mu-type opioid receptor (Rattus norvegicus, UniProt P33535), sequence (P33535 whole entry): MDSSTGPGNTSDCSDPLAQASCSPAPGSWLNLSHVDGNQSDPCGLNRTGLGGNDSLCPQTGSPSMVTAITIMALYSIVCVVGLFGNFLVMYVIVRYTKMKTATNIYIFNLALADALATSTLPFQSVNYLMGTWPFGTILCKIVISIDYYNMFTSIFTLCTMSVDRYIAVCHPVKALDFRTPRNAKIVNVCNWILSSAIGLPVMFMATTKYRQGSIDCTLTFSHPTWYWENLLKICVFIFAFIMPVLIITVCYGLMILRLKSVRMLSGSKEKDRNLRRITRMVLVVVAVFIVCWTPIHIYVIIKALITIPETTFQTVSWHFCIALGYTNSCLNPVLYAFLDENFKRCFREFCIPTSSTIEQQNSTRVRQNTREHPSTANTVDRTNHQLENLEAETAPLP

For the compound `Cc1cc(O)cc(C)c1C[C@H](N)C(=O)N1Cc2ccccc2C[C@H]1C(=O)N[C@@H](C)C(N)=O` (H-[Dmt]-[Tic]-Ala-NH2), the Selectivity in assay [1] was determined as 195. In addition, the Ke in assay [2] amounted to 10 nM.

As for `Cc1cc(O)cc(C)c1C[C@H](N)C(=O)N1Cc2ccccc2C[C@H]1C(=O)N[C@H](C)c1nc2ccccc2[nH]1`, the IC50 (as a rule, the midpoint of a concentration-inhibition curve) on Mu-type opioid receptor [3] was 6.36 nM; in assay [4], 0.026 nM. Further, the Ki (in general, a dissociation constant, usually derived from enzyme kinetics or from competition with a known ligand) in assay [5] stood at 0.047 nM; on Mu-type opioid receptor [6], 0.233 nM. The Selectivity in assay [1] was found to be 5.

Regarding `CC(C)[C@H](NC(=O)[C@H](CC(=O)O)NC(=O)[C@H](Cc1ccccc1)NC(=O)[C@H](C)NC(=O)[C@@H](N)Cc1ccc(O)cc1)C(=O)N[C@H](C(=O)NCC(=O)O)C(C)C`, the IC50 on Mu-type opioid receptor [3] is greater than 1200 nM; in assay [4], 0.3 nM. The Ki in assay [5] came out at 0.24 nM; on Mu-type opioid receptor [6], 272 nM. The Selectivity in assay [1] worked out at 1140.

Consider `Cc1cc(O)cc(C)c1C[C@H](N)C(=O)N1Cc2ccccc2C[C@H]1C(=O)N[C@@H](C)c1nc2ccccc2[nH]1`, for which the IC50 on Mu-type opioid receptor [3] turned out to be 71.7 nM. In addition, the Ki was 0.063 nM in assay [5] and 0.411 nM on Mu-type opioid receptor [6]. The Selectivity in assay [1] was determined as 6.5.

As to `Cc1cc(O)cc(C)c1C[C@H](N)C(=O)N1Cc2ccccc2C[C@H]1C(=O)NCCc1nc2ccccc2[nH]1`, 108 nM corresponded to half-maximal inhibition at Mu-type opioid receptor [3] (IC50). For the same compound, the Selectivity in assay [1] was determined as 82. The compound also gave a Ke in assay [2] of 4.78 nM.

The compound `Cc1cc(O)cc(C)c1C[C@H](N)C(=O)N1Cc2ccccc2C[C@H]1C(=O)N[C@H](C)C(N)=O` (H-[Dmt]-[Tic]-[dA]-NH2) gave a half-inhibitory concentration (IC50) against Mu-type opioid receptor [3] greater than 10000 nM. The Ki in assay [5] was determined as 0.301 nM; at Mu-type opioid receptor [6], 47.5 nM. In addition, the Selectivity in assay [1] stood at 158. Besides, the Ke in assay [2] was determined as 25.1 nM.

`Cc1cc(O)cc(C)c1C[C@H](N)C(=O)N1Cc2ccccc2C[C@H]1C(=O)NCc1nc2ccccc2[nH]1`: the IC50 came to 40.7 nM at Mu-type opioid receptor [3] and 0.035 nM in assay [4].

Turning to `Cc1cc(O)cc(C)c1C[C@H](N)C(=O)N1Cc2ccccc2C[C@H]1C(=O)N[C@@H](CC(=O)O)c1nc2ccccc2[nH]1`, the Selectivity in assay [1] was determined as 122.

Regarding `Cc1cc(O)cc(C)c1C[C@H](N)C(=O)N1Cc2ccccc2C[C@H]1C(=O)N[C@@H](Cc1nc2ccccc2[nH]1)C(=O)O`, the 50% inhibitory concentration (IC50) at Mu-type opioid receptor [3] was found to be 1560 nM; in assay [4], 0.015 nM. The Ki turned out to be 0.042 nM in assay [5] and 21.7 nM at Mu-type opioid receptor [6]. For the same compound, the Selectivity in assay [1] was 516.

Regarding `Cc1cc(O)cc(C)c1C[C@H](N)C(=O)N1Cc2ccccc2C[C@H]1C(=O)N[C@@H](CC(N)=O)C(=O)O` (H-[Dmt]-[Tic]-Asn-OH), the IC50 on Mu-type opioid receptor [3] is greater than 10000 nM. Further, the Ki is 1.1 nM in assay [5] and 80.3 nM at Mu-type opioid receptor [6]. Moreover, the Selectivity in assay [1] stood at 73. In assay [2], this compound returned a Ke of 5.88 nM.

On Mu-type opioid receptor [3], `C[C@@H](NC(=O)[C@@H](N)Cc1ccc(O)cc1)C(=O)N[C@@H](Cc1ccccc1)C(=O)NCC(=O)N[C@@H](Cc1ccc(O)cc1)C(=O)N1CCC[C@H]1C(=O)N[C@@H](CO)C(N)=O` [DERMORPHIN] registered an IC50 of 1.21 nM. The same compound returned a Ki on Mu-type opioid receptor [6] of 1.22 nM.

As for `Cc1cc(O)cc(C)c1C[C@H](N)C(=O)N1Cc2ccccc2C[C@H]1C(=O)N[C@@H](CC(=O)O)C(N)=O` (H-[Dmt]-[Tic]-Asp-NH2), the IC50 against Mu-type opioid receptor [3] is greater than 10000 nM. For the same compound, the Ki in assay [5] amounted to 0.289 nM; at Mu-type opioid receptor [6], 2560 nM. The Ke in assay [7] is 7.58 nM. For the same compound, in assay [1], the Selectivity is 8880.

The values above are taken from ChEMBL document CHEMBL1135679, “Potent delta-opioid receptor agonists containing the Dmt-Tic pharmacophore” (J Med Chem, 2002).
